Laboratory results as given in ChEMBL document CHEMBL4138201, “Synthesis and biological evaluation of sulfur-containing shikonin oxime derivatives as potential antineoplastic agents” (Eur J Med Chem, 2018).

Test system: MGC-803
Experiment: Cytotoxicity against human MGC803 cells after 48 hrs by MTT assay
Format: functional, cell-based
Conditions: MGC-803, 48 h
Outline: (§1)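 MTT colorimetric assay. Shikonin and 5-fluorouracil served as reference agents. IC₅₀ obtained by linear regression of each compound's concentration–response curve.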

SMILES | IC50 [µM]
COc1cc(C(CC=C(C)C)SC(=O)C=C(C)C)c(OC)c2c1/C(=N/O)C=C/C2=N\O (stereo not given) | 3.96
CCCCSC(CC=C(C)C)c1cc(OC)c2c(c1OC)/C(=N/O)C=C/C2=N\O (stereo not given) | 9.32
COc1cc(C(CC=C(C)C)SC(C)=O)c(OC)c2c1/C(=N/O)C=C/C2=N\O (stereo not given) | 2.49
COc1cc(C(CC=C(C)C)SC(=O)c2ccc(Cl)cc2)c(OC)c2c1/C(=N/O)C=C/C2=N\O (stereo not given) | 1.45
COc1cc([C@@H](CC=C(C)C)SC(=O)c2ccccc2)c(OC)c2c1/C(=N/O)C=C/C2=N\O | 2.67
COc1cc(C(CC=C(C)C)SC(=O)c2ccncc2)c(OC)c2c1/C(=N/O)C=C/C2=N\O (stereo not given) | 19.4
CCCCCCCCCCCCSC(CC=C(C)C)c1cc(OC)c2c(c1OC)/C(=N/O)C=C/C2=N\O (stereo not given) | 31.6
COc1ccccc1C(=O)SC(CC=C(C)C)c1cc(OC)c2c(c1OC)/C(=N/O)C=C/C2=N\O (stereo not given) | 1.37
COc1cc([C@H](CC=C(C)C)SC(=O)c2ccccc2)c(OC)c2c1/C(=N/O)C=C/C2=N\O | 1.26
COc1cc(C(CC=C(C)C)SC(=O)c2ccc(NC(=O)OC(C)(C)C)cc2)c(OC)c2c1/C(=N/O)C=C/C2=N\O (stereo not given) | 6.56
CCSC(CC=C(C)C)c1cc(OC)c2c(c1OC)/C(=N/O)C=C/C2=N\O (stereo not given) | 12.5

Test system: Bel-7402
Experiment: Cytotoxicity against human Bel7402 cells after 48 hrs by MTT assay
Format: functional, cell-based
Conditions: Bel-7402, 48 h
Outline: as §1

SMILES | IC50 [µM]
COc1cc(C(CC=C(C)C)SC(=O)C=C(C)C)c(OC)c2c1/C(=N/O)C=C/C2=N\O (stereo not given) | 4.53
CCCCSC(CC=C(C)C)c1cc(OC)c2c(c1OC)/C(=N/O)C=C/C2=N\O (stereo not given) | 12.6
COc1cc(C(CC=C(C)C)SC(C)=O)c(OC)c2c1/C(=N/O)C=C/C2=N\O (stereo not given) | 3.65
COc1cc(C(CC=C(C)C)SC(=O)c2ccc(Cl)cc2)c(OC)c2c1/C(=N/O)C=C/C2=N\O (stereo not given) | 1.16
COc1cc([C@@H](CC=C(C)C)SC(=O)c2ccccc2)c(OC)c2c1/C(=N/O)C=C/C2=N\O | 2.97
COc1cc(C(CC=C(C)C)SC(=O)c2ccncc2)c(OC)c2c1/C(=N/O)C=C/C2=N\O (stereo not given) | 26.8
CCCCCCCCCCCCSC(CC=C(C)C)c1cc(OC)c2c(c1OC)/C(=N/O)C=C/C2=N\O (stereo not given) | 34.3
COc1ccccc1C(=O)SC(CC=C(C)C)c1cc(OC)c2c(c1OC)/C(=N/O)C=C/C2=N\O (stereo not given) | 1.06
COc1cc([C@H](CC=C(C)C)SC(=O)c2ccccc2)c(OC)c2c1/C(=N/O)C=C/C2=N\O | 1.48
COc1cc(C(CC=C(C)C)SC(=O)c2ccc(NC(=O)OC(C)(C)C)cc2)c(OC)c2c1/C(=N/O)C=C/C2=N\O (stereo not given) | 9.17
CCSC(CC=C(C)C)c1cc(OC)c2c(c1OC)/C(=N/O)C=C/C2=N\O (stereo not given) | 20.1

Test system: not listed separately
Experiment: Cytotoxicity against human HSF cells after 48 hrs by MTT assay
Format: cell-based
Conditions: not given
Outline: as §1

SMILES | IC50 [µM]
COc1cc(C(CC=C(C)C)SC(=O)C=C(C)C)c(OC)c2c1/C(=N/O)C=C/C2=N\O (stereo not given) | > 50
CCCCSC(CC=C(C)C)c1cc(OC)c2c(c1OC)/C(=N/O)C=C/C2=N\O (stereo not given) | > 50
COc1cc(C(CC=C(C)C)SC(C)=O)c(OC)c2c1/C(=N/O)C=C/C2=N\O (stereo not given) | > 50
COc1cc(C(CC=C(C)C)SC(=O)c2ccc(Cl)cc2)c(OC)c2c1/C(=N/O)C=C/C2=N\O (stereo not given) | > 50
COc1cc([C@@H](CC=C(C)C)SC(=O)c2ccccc2)c(OC)c2c1/C(=N/O)C=C/C2=N\O | > 50
COc1cc(C(CC=C(C)C)SC(=O)c2ccncc2)c(OC)c2c1/C(=N/O)C=C/C2=N\O (stereo not given) | > 50
CCCCCCCCCCCCSC(CC=C(C)C)c1cc(OC)c2c(c1OC)/C(=N/O)C=C/C2=N\O (stereo not given) | > 50
COc1ccccc1C(=O)SC(CC=C(C)C)c1cc(OC)c2c(c1OC)/C(=N/O)C=C/C2=N\O (stereo not given) | > 50
COc1cc([C@H](CC=C(C)C)SC(=O)c2ccccc2)c(OC)c2c1/C(=N/O)C=C/C2=N\O | > 50
COc1cc(C(CC=C(C)C)SC(=O)c2ccc(NC(=O)OC(C)(C)C)cc2)c(OC)c2c1/C(=N/O)C=C/C2=N\O (stereo not given) | > 50
CCSC(CC=C(C)C)c1cc(OC)c2c(c1OC)/C(=N/O)C=C/C2=N\O (stereo not given) | > 50

Test system: HCT-15
Experiment: Cytotoxicity against human HCT15 cells after 48 hrs by MTT assay
Format: functional, cell-based
Conditions: HCT-15, 48 h
Outline: as §1

SMILES | IC50 [µM]
COc1cc(C(CC=C(C)C)SC(=O)C=C(C)C)c(OC)c2c1/C(=N/O)C=C/C2=N\O (stereo not given) | 1.56
CCCCSC(CC=C(C)C)c1cc(OC)c2c(c1OC)/C(=N/O)C=C/C2=N\O (stereo not given) | 4.37
COc1cc(C(CC=C(C)C)SC(C)=O)c(OC)c2c1/C(=N/O)C=C/C2=N\O (stereo not given) | 1.22
COc1cc(C(CC=C(C)C)SC(=O)c2ccc(Cl)cc2)c(OC)c2c1/C(=N/O)C=C/C2=N\O (stereo not given) | 0.82
COc1cc([C@@H](CC=C(C)C)SC(=O)c2ccccc2)c(OC)c2c1/C(=N/O)C=C/C2=N\O | 1.06
COc1cc(C(CC=C(C)C)SC(=O)c2ccncc2)c(OC)c2c1/C(=N/O)C=C/C2=N\O (stereo not given) | 7.32
CCCCCCCCCCCCSC(CC=C(C)C)c1cc(OC)c2c(c1OC)/C(=N/O)C=C/C2=N\O (stereo not given) | 14.7
COc1ccccc1C(=O)SC(CC=C(C)C)c1cc(OC)c2c(c1OC)/C(=N/O)C=C/C2=N\O (stereo not given) | 0.89
COc1cc([C@H](CC=C(C)C)SC(=O)c2ccccc2)c(OC)c2c1/C(=N/O)C=C/C2=N\O | 0.59
COc1cc(C(CC=C(C)C)SC(=O)c2ccc(NC(=O)OC(C)(C)C)cc2)c(OC)c2c1/C(=N/O)C=C/C2=N\O (stereo not given) | 3.39
CCSC(CC=C(C)C)c1cc(OC)c2c(c1OC)/C(=N/O)C=C/C2=N\O (stereo not given) | 7.15

Test system: MCF7
Experiment: Cytotoxicity against human MCF7 cells after 48 hrs by MTT assay
Format: functional, cell-based
Conditions: MCF7, 48 h
Outline: as §1

SMILES | IC50 [µM]
COc1cc(C(CC=C(C)C)SC(=O)C=C(C)C)c(OC)c2c1/C(=N/O)C=C/C2=N\O (stereo not given) | 29.9
CCCCSC(CC=C(C)C)c1cc(OC)c2c(c1OC)/C(=N/O)C=C/C2=N\O (stereo not given) | 36
COc1cc(C(CC=C(C)C)SC(C)=O)c(OC)c2c1/C(=N/O)C=C/C2=N\O (stereo not given) | 23.5
COc1cc(C(CC=C(C)C)SC(=O)c2ccc(Cl)cc2)c(OC)c2c1/C(=N/O)C=C/C2=N\O (stereo not given) | 20.4
COc1cc([C@@H](CC=C(C)C)SC(=O)c2ccccc2)c(OC)c2c1/C(=N/O)C=C/C2=N\O | 25.5
COc1cc(C(CC=C(C)C)SC(=O)c2ccncc2)c(OC)c2c1/C(=N/O)C=C/C2=N\O (stereo not given) | > 50
CCCCCCCCCCCCSC(CC=C(C)C)c1cc(OC)c2c(c1OC)/C(=N/O)C=C/C2=N\O (stereo not given) | > 50
COc1ccccc1C(=O)SC(CC=C(C)C)c1cc(OC)c2c(c1OC)/C(=N/O)C=C/C2=N\O (stereo not given) | 19.8
COc1cc([C@H](CC=C(C)C)SC(=O)c2ccccc2)c(OC)c2c1/C(=N/O)C=C/C2=N\O | 18.1
COc1cc(C(CC=C(C)C)SC(=O)c2ccc(NC(=O)OC(C)(C)C)cc2)c(OC)c2c1/C(=N/O)C=C/C2=N\O (stereo not given) | 32.4
CCSC(CC=C(C)C)c1cc(OC)c2c(c1OC)/C(=N/O)C=C/C2=N\O (stereo not given) | 44.2
